Assay outcomes deposited in PubChem BioAssay by several laboratories.
Dynein cargo inh = blocks dynein driven cargo transport along microtubules; z-score, hits read low; AID 1381; hit rate 0.47% among 220,000; 3617.4 mouse cells, GR-EGFP nuclear translocation imaging; test concentration mostly 20 µM; stimulated with dexamethasone, 1 µM; active compounds read low;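 active = plate z-score of nuclear minus cytoplasmic receptor signal below a set negative limit, without overly bright fluorescence or cell loss, cut at about -3.5 in these data, passing the limit was not always enough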;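 note: z-score of nuclear minus cytoplasmic ring GR-EGFP intensity difference per well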
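Buffer or medium: tet-free, stripped-serum medium; Also added: dexamethasone, 1.0 µM final; Technique: high-content fluorescence imaging after fixation; Times: 48 h induction, 1 h compound, 30 min dex at 37 °C; Read-out: per-cell GR-EGFP intensity, nucleus versus surrounding cytoplasmic ring, well-averaged.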
L929 necroptosis = L929 zVAD cell death inhibition; L929 zVAD necroptosis rescue, ATP luminescence, 24 h; with zVAD 60 µM; hit rate 0.38% among 220,000; AID 1377; viability rescue, % at 10 µM;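 active = activation, scaled between plate controls, above about 75%, limit read from the data; inactive = activation under that limit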;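 note: 0% = zVAD with DMSO and 100% = DMSO alone without zVAD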
Beta2AR agonist = activates human beta-2 adrenergic receptor causing internalization; Am2.2-beta2AR cells, FAP receptor internalization, flow cytometry; response, % (no concentration beside the values); hit rate 0.43% among 340,000; AID 504454;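 active = response above a set limit, near 3 SD of response in nonfluorescent compounds, cut at about 42% in these data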
Target sequence (P07550 whole entry, looked up): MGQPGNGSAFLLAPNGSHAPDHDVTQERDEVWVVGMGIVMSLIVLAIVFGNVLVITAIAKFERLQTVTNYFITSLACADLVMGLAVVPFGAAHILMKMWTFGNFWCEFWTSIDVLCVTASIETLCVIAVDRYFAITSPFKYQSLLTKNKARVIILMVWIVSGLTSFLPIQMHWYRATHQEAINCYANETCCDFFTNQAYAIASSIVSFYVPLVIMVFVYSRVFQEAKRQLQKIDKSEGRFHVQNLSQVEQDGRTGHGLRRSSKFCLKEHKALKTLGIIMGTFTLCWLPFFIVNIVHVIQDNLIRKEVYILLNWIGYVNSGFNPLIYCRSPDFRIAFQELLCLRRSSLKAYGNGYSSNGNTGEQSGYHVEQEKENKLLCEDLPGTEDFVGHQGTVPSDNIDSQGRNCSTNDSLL
TNF necrop inh = TNF-alpha cell death inhibition in Jurkat FADD-/- cells; hit rate 0.068% among 220,000; Jurkat FADD-/- TNF necroptosis rescue, ATP luminescence, 24 h; 0 = TNF only, 100 = no-TNF cells; activation (protection from cell death), % at 10 µM;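 active = activation, meaning protection from cell death, of at least 50% relative to plate controls; inactive = activation below 50%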;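 note: necroptosis triggered by 40 ng/mL TNF-alpha added together with compound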
MDM2 E3 inh = Mdm2 E3 ligase (human) inhibition; cell-based MDM2 ubiquitination luciferase reporter, 2 h; 0 = plate control, 100 = twice control, blank-subtracted; signal enhancement, % at 5 µM; hit rate 0.11% among 210,000; AID 1230;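 active = signal enhancement of 30% or more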;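 note: luminescence tracks abundance of the self-degrading MDM2-luciferase fusion protein; higher signal means inhibition of MDM2 E3 ligase activity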
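Test system: stable mammalian line carrying autodegrading MDM2–luciferase fusion reporter; quantity: 2000 cells in each well; times: 4 h cell settling then 2 h compound exposure, 37 °C; detection: luminescence with SteadyLite reagent, 15 min at room temperature; evaluation: percent signal gain over controls, blank-subtracted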
Dynein confirm = dynein cargo transport inhibition, confirmation; calls only at 20 µM; 3617.4 GR-EGFP nuclear translocation imaging, dexamethasone-induced; AID 463116; shares compounds with Dynein cargo inh; hit rate 69% among 1,000;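 active = inhibition of receptor movement into the nucleus at or above a set limit in both runs, with normal cell brightness and cell count; inconclusive = limit reached in only one run, brightness and count normal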;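 note: dexamethasone at 1 µM final in well for 30 min; nuclear minus cytoplasmic GR-EGFP mean intensity difference in channel 2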
Starred values were filed as active, the others as inactive; i = inactive; ? = inconclusive; · = not tested or not shown; + = active, no number. Rows were chosen to be rich in hits. Some 0.97% of all compounds tested hit in one or more screens of this group.

SMILES	Dynein cargo inh	L929 necroptosis	Beta2AR agonist	TNF necrop inh	MDM2 E3 inh	Dynein confirm
COc1ccccc1NC(=O)CON=C(N)CC(=O)NC1CCCCC1	·	·	-123.5	·	·	·
Cc1cc(C)cc(Cn2ncc(Cl)c(Cl)c2=O)c1	-6.13*	-0.8	·	-4.8	-2.0	+
CCOC(=O)CC1C(=O)NCCN1c1nc2c(C)cccn2c(=O)c1/C=C1\SC(=S)N(CC(C)C)C1=O (stereo unspecified)	-3.45	2.1	·	-14.7	-68.8	·
O=C(CN(C1CCCCC1)S(=O)(=O)c1ccccc1)NCC1CCCO1 (stereo unspecified)	·	·	-4.9	·	·	·
Cc1nc(SC2CC(=O)N(c3ccccc3)C2=O)n[nH]1 (stereo unspecified)	-3.66*	2.2	6.1	2.1	-1.4	i
COc1ccccc1N1C(=O)CC(Sc2n[nH]c(-c3cccc(C)c3)n2)C1=O (stereo unspecified)	-3.61*	-0.2	12.1	-1.5	1.0	+
O=C(NCc1ccccn1)C1CCC(CNS(=O)(=O)c2cccc3nsnc23)CC1 (stereo unspecified)	-0.0936	-0.9	-2.4	0.9	-8.4	·
O=C(NC1CCCCC1)C(c1cccnc1)N(C(=O)CCl)c1cccc(Cl)c1 (stereo unspecified)	-4.25*	·	34.5	-27.6	-0.7	+
Cc1ccccc1-n1nnnc1Sc1nnnn1-c1ccccc1	-5.07*	-0.8	0.8	-13.0	-14.2	+
Cc1ccc(C2=NOC(=O)/C2=C\c2ccc(C)o2)cc1	-5.65*	0.5	56.1*	-16.5	3.6	+
CCC(=O)OCCNc1cc(SCCC(=O)OC)c2nonc2c1[N+](=O)[O-]	-5.62*	0.6	76.9*	-0.7	·	+
COc1cc(OC)c(OC)cc1CN1CCN(Cc2ccc(C(F)(F)F)cc2)CC1	·	·	3.7	·	·	·
O=C(COC(=O)c1cnc(Cl)c(Cl)c1)NC1CC1	·	·	6.6	·	·	·
COc1cccc(/C(O)=C/c2nc3ccc(C(=O)NCCc4ccc(Cl)cc4)cc3[nH]c2=O)c1	-6.81	10.6	-32.2	2.5	-17.9	+
CCOc1ccc(-c2nc(CSc3nnc(N)s3)cs2)cc1	0.292	-0.8	11.2	-1.1	-9.4	·
O=C1CC(N2CCN(c3ccc(Cl)cc3)CC2)C(=O)N1c1ccccc1 (stereo unspecified)	·	·	-9.4	·	·	·
Cc1ccc(-n2nnnc2C(Cl)(Cl)c2nnnn2-c2ccc(C)cc2)cc1	-4.6*	0.5	17.5	-23.3	-10.9	+
O=c1[nH]sc2ccccc12	-3.8*	-0.7	3.0	-4.9	-7.2	+
COc1ccc(S(=O)(=O)N2CCOCC2)cc1NC(=O)COc1ccccc1OC	·	·	2.8	·	·	·
CCOC(=O)c1ccc(-n2c(C)ccc2C)cc1	0.372	2.0	13.0	0.2	-0.6	·
COc1cc(/C=C2/C(=O)c3cccc([N+](=O)[O-])c3C2=O)c(Br)cc1O	-3.52*	0.9	23.6	-8.2	-14.5	i
c1ccc(OCCn2cnc3ccccc32)cc1	-1.14	-0.3	-1.7	-0.2	-12.9	·
CCCCOc1ccc(C(=O)C(CN2CCOCC2)c2ccccc2)cc1 (stereo unspecified)	-2.32	-0.4	-9.3	-14.6	-4.1	·
CSCCC(NC(N)=O)C(=O)Nc1ccc2ccccc2c1 (stereo unspecified)	-0.287	0.4	5.2	2.4	-11.4	·
NS(=O)(=O)c1ccc(CCNC(=O)COC(=O)c2cc([N+](=O)[O-])ccc2N2CCOCC2)cc1	·	·	-5.0	·	·	·
SMILES	Dynein cargo inh	L929 necroptosis	Beta2AR agonist	TNF necrop inh	MDM2 E3 inh	Dynein confirm
COc1ccc(Nc2nnc(-c3ccc(C)cc3)c3ccccc23)cc1C(=O)N1CCCCC1	0.924	0.5	20.8	-2.3	-1.7	·
CCOC(=O)c1c(C2CC2)csc1NC(=O)COC(=O)c1cc(OC)c(OC)cc1[N+](=O)[O-]	0.812	1.0	2.5	2.0	-4.3	·
Cc1ccc(Cn2ncc(Cl)c(Cl)c2=O)cc1	-3.3	-1.2	20.2	-9.2	14.3	·
c1ccc(Cc2nnc(-c3ccccc3)o2)cc1	-1.61	2.8	2.1	-2.5	-15.7	·
Cc1cc(C(=O)CSc2nncs2)c(C)n1Cc1ccco1	-0.0581	0.1	-2.9	-0.9	-36.6	·
O=S(=O)(c1cnc(Cl)c(Br)c1)N1CCc2ccccc21	-4.7*	-0.8	55.6*	-8.1	-10.1	+
COc1ccccc1OCCn1cc(/C=C(\C#N)C(=O)NCc2cccs2)c2ccccc21	-0.673	2.1	-7.1	3.9	-5.1	·
Cc1c(N=C2C=C(Br)C(=O)C(Br)=C2)c(=O)n(-c2ccccc2)n1C	-0.0422	-0.3	0.8	-2.8	-20.2	·
Cc1cc(C(=O)CCl)c(C)n1Cc1ccco1	-6.01*	-1.6	7.0	-8.5	-5.3	+
CCOC(=O)c1c(-c2ccc(C)o2)csc1NC(=S)NC(=O)N(C)C	-3.83*	-0.1	3.2	-6.6	-8.8	i
CC1=NOC(=O)/C1=C\c1ccc(-c2ccc(Br)cc2)o1	-4.13*	-0.8	82.6*	-5.0	-7.5	?
Cc1cccc(-n2cnc3cc([N+](=O)[O-])ccc32)c1	0.577	19.7	-1.6	2.3	5.8	·
O=C(COc1ccc(Cl)cc1Cl)NC(=O)NC1CCCC1	·	·	-8.1	·	·	·
O=C(COC(=O)c1ccccc1O)NCc1ccccc1Cl	·	·	-2.3	·	·	·
CCOC(=O)c1sc(-c2ccc(F)cc2)cc1N	-0.42	0.3	-4.6	-3.4	·	·
CCCCc1c(C)c(C#N)c2nc3ccccc3n2c1Cl	-5.24*	2.4	·	-14.4	-2.4	+
Nc1cccc2c1C(=O)N(C(=O)/C=C/c1cccc(F)c1)C2=O	-4.3*	2.2	-19.3	-4.4	7.5	+
CCOc1cc(/C=C\[N+](=O)[O-])ccc1OCC(=O)Nc1ccccc1C	-3.55*	24.6	112.4*	-15.1	11.2	+
O=[N+]([O-])c1ccc(C=Nc2ccc(Cl)c([N+](=O)[O-])c2)s1	-5.65*	6.9	26.0	-16.6	10.0	+
CCOC(=O)c1c(-c2ccc(C)o2)csc1NC(=O)COC(=O)c1cccs1	-0.934	0.0	8.4	-1.0	-1.3	·
Cc1ccc(-n2nnnc2Sc2ccc(S(=O)(=O)NCCN(C)C)cc2[N+](=O)[O-])cc1	-3.95*	27.0	35.5	-28.8	-19.4	+
Cc1cccc(N(C(=O)CNC(=O)c2ccco2)C(C(=O)NC2CCCCC2)c2cccnc2)c1 (stereo unspecified)	·	·	-1.6	·	·	·
OC(c1ccccc1)(c1ccccc1)c1ncc[nH]1	·	·	-5.3	·	·	·
O=[N+]([O-])c1ccc(N/N=C/c2c[nH]c3ccccc23)cc1	-8.38	1.0	-213.8	19.2	-11.3	+
